Values belong to the compound of their own block, whether it stands above or below them.
Legend:
[1] = tested on: Rattus norvegicus; experiment: Increase in cholesterol level in Wistar rat liver at 419 umol/kg/day administered through diet for 10 days; format: ADME, organism-based; conditions: in vivo, po, 240 h
Method in brief: (§1)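 Male Wistar rats (170-190 g), six per group, given compound by admixture to lab chow ad libitum for 4 or 10 days, dose derived from food intake. Liver cholesterol determined by automated procedure, expressed as mg/g wet tissue, compared with an untreated control group by Student's t test.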

[2] = tested on: Rattus norvegicus; experiment: Hypolipidemic activity in Wistar rat assessed as reduction in plasma cholesterol level at 419 umol/kg/day administered through diet for 10 days; format: functional; conditions: 240 h
Method in brief: (§2)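 Young male Wistar rats, 170-190 g initial weight, groups of six, given compound mixed thoroughly into Purina Lab Chow ad libitum for 4 or 10 days as stated. Daily dose calculated from food consumption and body weight. Bled by cardiac puncture at end of treatment; plasma cholesterol measured by automated procedure. Expressed as percent reduction versus simultaneous untreated control group; Student's t test.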

[3] = tested on: Rattus norvegicus; experiment: Hypolipidemic activity in Wistar rat assessed as reduction in plasma triglyceride level at 419 umol/kg/day administered through diet for 10 days; format: functional; conditions: 240 h
Method in brief: (§3)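 Young male Wistar rats (initial weight 170-190 g), groups of six, fed compound mixed into Purina Lab Chow ad libitum for 4 or 10 days; daily dose calculated from food consumption and body weight. Bled by cardiac puncture; plasma cholesterol and triglycerides by automated procedures; percent reduction versus simultaneous untreated controls, Student's t test.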

[4] = tested on: Rattus norvegicus; experiment: Increase in liver weight in Wistar rat at 419 umol/kg/day administered through diet for 10 days; format: ADME, organism-based; conditions: in vivo, po, 240 h
Method in brief: (§4)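 Male Wistar rats (170-190 g initial), groups of six, dosed via diet ad libitum for 4 or 10 days, daily dose from food consumption. Liver wet weight measured, expressed as g/100 g final body weight, compared with untreated controls run simultaneously.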

[5] = tested on: Rattus norvegicus; experiment: Increase in liver weight in Wistar rat at 374 umol/kg/day administered through diet for 4 days; format: ADME, organism-based; conditions: in vivo, po, 96 h; method in brief: as §4
[6] = tested on: Rattus norvegicus; experiment: Hypolipidemic activity in Wistar rat assessed as reduction in plasma cholesterol level at 374 umol/kg/day administered through diet for 4 days; format: functional; conditions: 96 h
Method in brief: (§5)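 Young male Wistar rats, 170-190 g at start, in groups of six, given compound mixed into Purina Lab Chow ad libitum for 4 or 10 days as stated. Daily dose was calculated from food consumption and body weight. Plasma was taken by cardiac puncture at the end and cholesterol measured by automated procedure. Results are % reduction versus a concurrent untreated control group, with Student's t test.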

[7] = tested on: Rattus norvegicus; experiment: Hypolipidemic activity in Wistar rat assessed as reduction in plasma triglyceride level at 374 umol/kg/day administered through diet for 4 days; format: functional; conditions: 96 h; method in brief: as §3
[8] = tested on: Rattus norvegicus; experiment: Hypolipidemic activity in Wistar rat assessed as reduction in plasma triglyceride level at 411 umol/kg/day administered through diet for 10 days; format: functional; conditions: 240 h
[9] = tested on: Rattus norvegicus; experiment: Hypolipidemic activity in Wistar rat assessed as reduction in plasma cholesterol level at 411 umol/kg/day administered through diet for 10 days; format: functional; conditions: 240 h; method in brief: as §5
[10] = tested on: Rattus norvegicus; experiment: Hypolipidemic activity in Wistar rat assessed as reduction in plasma cholesterol level at 443 umol/kg/day administered through diet for 4 days; format: functional; conditions: 96 h; method in brief: as §2
[11] = tested on: Rattus norvegicus; experiment: Hypolipidemic activity in Wistar rat assessed as reduction in plasma triglyceride level at 443 umol/kg/day administered through diet for 4 days; format: functional; conditions: 96 h; method in brief: as §3
[12] = tested on: Rattus norvegicus; experiment: Hypolipidemic activity in Wistar rat assessed as reduction in plasma cholesterol level at 491 umol/kg/day administered through diet for 4 days; format: functional; conditions: 96 h; method in brief: as §2
[13] = tested on: Rattus norvegicus; experiment: Increase in liver weight in Wistar rat at 491 umol/kg/day administered through diet for 4 days; format: ADME, organism-based; conditions: in vivo, po, 96 h
[14] = tested on: Rattus norvegicus; experiment: Hypolipidemic activity in Wistar rat assessed as reduction in plasma triglyceride level at 491 umol/kg/day administered through diet for 4 days; format: functional; conditions: 96 h
[15] = tested on: Rattus norvegicus; experiment: Increase in liver weight in Wistar rat at 439 umol/kg/day administered through diet for 4 days; format: ADME, organism-based; conditions: in vivo, po, 96 h; method in brief: as §4
[16] = tested on: Rattus norvegicus; experiment: Hypolipidemic activity in Wistar rat assessed as reduction in plasma triglyceride level at 439 umol/kg/day administered through diet for 4 days; format: functional; conditions: 96 h; method in brief: as §3
[17] = tested on: Rattus norvegicus; experiment: Hypolipidemic activity in Wistar rat assessed as reduction in plasma cholesterol level at 439 umol/kg/day administered through diet for 4 days; format: functional; conditions: 96 h; method in brief: as §2
[18] = tested on: Rattus norvegicus; experiment: Hypolipidemic activity in Wistar rat assessed as reduction in plasma cholesterol level at 430 umol/kg/day administered through diet for 4 days; format: functional; conditions: 96 h; method in brief: as §2
[19] = tested on: Rattus norvegicus; experiment: Increase in liver weight in Wistar rat at 430 umol/kg/day administered through diet for 4 days; format: ADME, organism-based; conditions: in vivo, po, 96 h; method in brief: as §4
[20] = tested on: Rattus norvegicus; experiment: Hypolipidemic activity in Wistar rat assessed as reduction in plasma triglyceride level at 430 umol/kg/day administered through diet for 4 days; format: functional; conditions: 96 h; method in brief: as §3
[21] = tested on: Rattus norvegicus; experiment: Increase in cholesterol level in Wistar rat liver at 430 umol/kg/day administered through diet for 4 days; format: ADME, organism-based; conditions: in vivo, po, 96 h; method in brief: as §1
[22] = tested on: Rattus norvegicus; experiment: Increase in liver weight in Wistar rat at 482 umol/kg/day administered through diet for 4 days; format: ADME, organism-based; conditions: in vivo, po, 96 h; method in brief: as §4
[23] = tested on: Rattus norvegicus; experiment: Hypolipidemic activity in Wistar rat assessed as reduction in plasma triglyceride level at 482 umol/kg/day administered through diet for 4 days; format: functional; conditions: 96 h; method in brief: as §3
[24] = tested on: Rattus norvegicus; experiment: Hypolipidemic activity in Wistar rat assessed as reduction in plasma cholesterol level at 482 umol/kg/day administered through diet for 4 days; format: functional; conditions: 96 h; method in brief: as §2
[25] = tested on: Rattus norvegicus; experiment: Hypolipidemic activity in Wistar rat assessed as reduction in plasma triglyceride level at 420 umol/kg/day administered through diet for 4 days; format: functional; conditions: 96 h; method in brief: as §3
[26] = tested on: Rattus norvegicus; experiment: Hypolipidemic activity in Wistar rat assessed as reduction in plasma cholesterol level at 420 umol/kg/day administered through diet for 4 days; format: functional; conditions: 96 h; method in brief: as §2
[27] = tested on: Rattus norvegicus; experiment: Increase in liver weight in Wistar rat at 420 umol/kg/day administered through diet for 4 days; format: ADME, organism-based; conditions: in vivo, po, 96 h; method in brief: as §4
[28] = tested on: Rattus norvegicus; experiment: Hypolipidemic activity in Wistar rat assessed as reduction in plasma cholesterol level at 439 umol/kg/day administered through diet for 10 days; format: functional; conditions: 240 h; method in brief: as §2
[29] = tested on: Rattus norvegicus; experiment: Hypolipidemic activity in Wistar rat assessed as reduction in plasma triglyceride level at 439 umol/kg/day administered through diet for 10 days; format: functional; conditions: 240 h; method in brief: as §3
[30] = tested on: Rattus norvegicus; experiment: Increase in liver weight in Wistar rat at 439 umol/kg/day administered through diet for 10 days; format: ADME, organism-based; conditions: in vivo, po, 240 h; method in brief: as §4
[31] = tested on: Rattus norvegicus; experiment: Hypolipidemic activity in Wistar rat assessed as reduction in plasma triglyceride level at 456 umol/kg/day administered through diet for 10 days; format: functional; conditions: 240 h
[32] = tested on: Rattus norvegicus; experiment: Hypolipidemic activity in Wistar rat assessed as reduction in plasma cholesterol level at 456 umol/kg/day administered through diet for 10 days; format: functional; conditions: 240 h; method in brief: as §2

Structure (SMILES): CCCCCCCCCCCCCCCCOc1ccc(C(=O)CCC(=O)O)cc1
Activity [5]: 0% | inhibition in vivo at 374 µmol/kg [6]: 15% | inhibition in vivo at 374 µmol/kg [7]: 42%

Structure (SMILES): CCCCCCCCCCc1ccc(C(=O)CC(=O)OC)cc1
inhibition in vivo at 411 µmol/kg [8]: 69% | inhibition in vivo at 411 µmol/kg [9]: 30%

Structure (SMILES): CCCCCCCCCCCCCCSc1ccc(C(=O)O)o1
inhibition in vivo at 443 µmol/kg [10]: 18% | inhibition in vivo at 443 µmol/kg [11]: 62%

Structure (SMILES): CCCCCCCCCCCCCCOc1ccc(/C=C/C(=O)OC)cc1
inhibition in vivo at 430 µmol/kg [18]: 28% | Activity [19]: 3% | inhibition in vivo at 430 µmol/kg [20]: 67% | Activity [21]: 18%

Structure (SMILES): CCCCCCCCCCCCCCCCOc1ccccc1C(=O)CC(=O)OC
inhibition in vivo at 456 µmol/kg [31]: 23% | inhibition in vivo at 456 µmol/kg [32]: 10%

Now from value to compound, other results behind:

Activity [1]: 17% | Activity [4]: 5%
Structure (SMILES): CCCCCCCCCCCCCCCCOc1ccc(C(=O)O)cc1
inhibition in vivo at 419 µmol/kg [2]: 15% | inhibition in vivo at 419 µmol/kg [3]: 55%

Activity [13]: 0%
Structure (SMILES): CCCCCCCCCCCCCCOc1ccccc1C(=O)OC
inhibition in vivo at 491 µmol/kg [12]: 0% | inhibition in vivo at 491 µmol/kg [14]: 0%

Activity [15]: 1%
Structure (SMILES): CCCCCCCCCCCCCCOc1ccc(C(=O)OCC)c(O)c1
inhibition in vivo at 439 µmol/kg [16]: 0% | inhibition in vivo at 439 µmol/kg [17]: 0%

Activity [22]: 4%
Structure (SMILES): CCCCCCCCCCCCCCOc1ccc(C#N)cc1
inhibition in vivo at 482 µmol/kg [23]: 6% | inhibition in vivo at 482 µmol/kg [24]: 10%

Activity [27]: 0%
Structure (SMILES): CCCCCCCCCCCCCCOc1ccc(C(=O)C(F)(F)F)o1
inhibition in vivo at 420 µmol/kg [25]: 30% | inhibition in vivo at 420 µmol/kg [26]: 2%

Activity [22]: 7%
Structure (SMILES): CCCCCCCCCCCCCCOc1ccc(C(N)=O)o1
inhibition in vivo at 482 µmol/kg [23]: 14% | inhibition in vivo at 482 µmol/kg [24]: 0%

Activity [30]: 8%
Structure (SMILES): CCCCCCCCCCCCCCOc1ccc(C(=O)CC(N)=O)cc1
inhibition in vivo at 439 µmol/kg [28]: 4% | inhibition in vivo at 439 µmol/kg [29]: 3%
